Measured values published in EPA's CvTdb concentration-time database.

What was measured:
Rat [1] = assay: concentration in plasma after dosing; settings: dosed: Isoeugenol, 17 mg/kg, oral, Male, F344/N
Rat [2] = assay: concentration in plasma after dosing; settings: dosed: Isoeugenol, 17 mg/kg, oral, Female, F344/N
Rat [3] = assay: concentration in plasma after dosing; settings: dosed: Isoeugenol, 70 mg/kg, oral, Male, F344/N
Rat [4] = assay: concentration in plasma after dosing; settings: dosed: Isoeugenol, 17 mg/kg, oral, Male, F344/N; remark: listed apart in the source
Rat [5] = assay: concentration in plasma after dosing; settings: dosed: Isoeugenol, 17 mg/kg, oral, Female, F344/N; remark: listed apart in the source
Rat [6] = assay: concentration in plasma after dosing; settings: 20 min; dosed: Isoeugenol; 17 mg/kg; oral; Male; F344/N
Rat [7] = assay: concentration in plasma after dosing; settings: dosed: Isoeugenol, 17 mg/kg, oral, Female, F344/N; remark: listed apart in the source
Rat [8] = assay: concentration in plasma after dosing; settings: dosed: Isoeugenol, 17 mg/kg, oral, Male, F344/N; remark: listed apart in the source
Rat [9] = assay: concentration in plasma after dosing; settings: dosed: Isoeugenol, 17 mg/kg, oral, Male, F344/N; remark: listed apart in the source
Rat [10] = assay: concentration in plasma after dosing; settings: dosed: Isoeugenol, 17 mg/kg, oral, Female, F344/N; remark: listed apart in the source
Rat [11] = assay: concentration in plasma after dosing; settings: dosed: Isoeugenol, 17 mg/kg, oral, Female, F344/N; remark: listed apart in the source
Rat [12] = assay: concentration in plasma after dosing; settings: dosed: Isoeugenol, 70 mg/kg, oral, Male, F344/N; remark: listed apart in the source
Rat [13] = assay: concentration in plasma after dosing; settings: dosed: Isoeugenol, 17 mg/kg, oral, Female, F344/N; remark: listed apart in the source
Rat [14] = assay: concentration in plasma after dosing; settings: dosed: Isoeugenol, 17 mg/kg, oral, Female, F344/N; remark: listed apart in the source
Rat [15] = assay: concentration in plasma after dosing; settings: dosed: Tetralin, 2 mg/kg, iv, Male, Harlan Sprague Dawley
Rat [16] = assay: concentration in plasma after dosing; settings: 2 h; dosed: Tetralin; 20 mg/kg; iv; Female; Harlan Sprague Dawley
Rat [17] = assay: concentration in plasma after dosing; settings: 4 h; dosed: Tetralin; 20 mg/kg; iv; Male; F344
Rat [18] = assay: concentration in plasma after dosing; settings: dosed: Tetralin, 2 mg/kg, iv, Male, F344
Rat [19] = assay: concentration in plasma after dosing; settings: dosed: Tetralin, 2 mg/kg, iv, Male, F344; remark: listed apart in the source
Rat [20] = assay: concentration in plasma after dosing; settings: 2 h; dosed: Tetralin; 2 mg/kg; iv; Male; Harlan Sprague Dawley
Rat [21] = assay: concentration in plasma after dosing; settings: dosed: Tetralin, 2 mg/kg, iv, Male, F344; remark: listed apart in the source
Rat [22] = assay: concentration in plasma after dosing; settings: dosed: Tetralin, 2 mg/kg, iv, Male, Harlan Sprague Dawley; remark: listed apart in the source
Rat [23] = assay: concentration in plasma after dosing; settings: 2 h; dosed: Tetralin; 20 mg/kg; iv; Female; Harlan Sprague Dawley; remark: listed apart in the source
Rat [24] = assay: concentration in plasma after dosing; settings: dosed: Tetralin, 2 mg/kg, iv, Male, F344; remark: listed apart in the source
Rat [25] = assay: concentration in plasma after dosing; settings: dosed: Tetralin, 20 mg/kg, iv, Female, Harlan Sprague Dawley
Rat [26] = assay: concentration in plasma after dosing; settings: dosed: Tetralin, 2 mg/kg, iv, Male, Harlan Sprague Dawley; remark: listed apart in the source
Rat [27] = assay: concentration in plasma after dosing; settings: dosed: Tetralin, 2 mg/kg, iv, Male, F344; remark: listed apart in the source
Rat [28] = assay: concentration in plasma after dosing; settings: dosed: Tetralin, 2 mg/kg, iv, Male, Harlan Sprague Dawley; remark: listed apart in the source
Rat [29] = assay: concentration in plasma after dosing; settings: dosed: Tetralin, 2 mg/kg, iv, Male, Harlan Sprague Dawley; remark: listed apart in the source
Rat [30] = assay: concentration in plasma after dosing; settings: dosed: Tetralin, 20 mg/kg, iv, Female, Harlan Sprague Dawley; remark: listed apart in the source
human = assay: concentration in blood after dosing; settings: dosed: styrene, 80 ppm, inhalation, duration: 6 hr
Procedure, shortened: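 Points were largely digitised from plot screenshots with WebPlotDigitizer or otherwise copied from tables, and they remain in the units each source reported. They come from published in vivo toxicokinetic studies and two structured collections. Sampling and analytical methods follow each source and were often not reported.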

rat [31] = assay: concentration in blood after dosing; settings: dosed: styrene, 3000 ppm, dermal, duration: 4 hr, male, F344

C/C=C/c1ccc(O)c(OC)c1 [Isoeugenol]
Settings | concentration in plasma [µg/mL]
Rat [1], 0.5 h | 0.13
Rat [1], 2 h | 0.0357
Rat [2], 8 h | 0.0318
Rat [2], 20 min | 0.311
Rat [3], 5 h | 0.0668
Rat [3], 10 min | 0.353
Rat [4], 1.5 h | 0.0343
Rat [4], 2 min | 0.0383
Rat [5], 1.5 h | 0.0336
Rat [5], 20 min | 0.0869
Rat [7], 1 h | 0.0227
Rat [7], 3 h | 0.0295
Rat [8], 0.75 h | 0.057
Rat [8], 8 h | 0.0195
Rat [9], 0.75 h | 0.0324
Rat [9], 2 h | 0.0779
Rat [10], 5 h | 0.0283
Rat [10], 10 min | 0.43
Rat [11], 4 h | 0.0285
Rat [11], 10 min | 0.5
Rat [12], 1.5 h | 0.209
Rat [12], 5 min | 0.526
Rat [13], 1.5 h | 0.0529
Rat [13], 5 min | 0.355
Rat [14], 1 h | 0.129
Rat [14], 5 h | 0.0697

Settings | concentration in plasma [µg/mL]
Rat [6] | 0.105

c1ccc2c(c1)CCCC2 [Tetralin]
Settings | concentration in plasma [µg/g]
Rat [15], 4 h | 0.0072
Rat [15], 307 s | 1.62
Rat [18], 0.5033 h | 0.216
Rat [18], 8 h | 0.00356
Rat [19], 4 h | 0.00972
Rat [19], 308 s | 1.77
Rat [21], 0.75 h | 0.105
Rat [21], 12 h | 0.00167
Rat [22], 0.2533 h | 0.406
Rat [22], 6 h | 0.00586
Rat [24], 0.2517 h | 0.63
Rat [24], 6 h | 0.00762
Rat [25], 4 h | 0.216
Rat [25], 5 min | 22.1
Rat [26], 1 h | 0.0468
Rat [26], 24 h | 0.00083
Rat [27], 0.505 h | 0.246
Rat [27], 8 h | 0.00426
Rat [28], 0.75 h | 0.0973
Rat [28], 12 h | 0.00173
Rat [29], 0.75 h | 0.0729
Rat [29], 12 h | 0.00211
Rat [30], 0.25 h | 10.9
Rat [30], 6 h | 0.111

Settings | concentration in plasma [µg/g]
Rat [16] | 0.52
Rat [17] | 0.15
Rat [20] | 0.0164
Rat [23] | 0.628

C=Cc1ccccc1 [styrene]
Settings | concentration in blood [µg/mL]
human, 0.7751 h | 0.429
human, 2.296 h | 0.742
human, 4.093 h | 0.759
human, 5.217 h | 0.777
human, 6.069 h | 0.904
human, 6.347 h | 0.484
human, 7.03 h | 0.241
human, 7.933 h | 0.178
human, 10.01 h | 0.0922
human, 11.99 h | 0.0611
human, 14.2 h | 0.0524
human, 18.16 h | 0.0347
human, 23.1 h | 0.0267
human, 29.98 h | 0.0185
human, 46.98 h | 0.0101
rat [31], 0.5 h | 2.86
rat [31], 1 h | 8.01
rat [31], 2 h | 4.91
rat [31], 3 h | 11.3
rat [31], 4 h | 10.2
